Source: ChEMBL document CHEMBL1123812, “Pyrroloisoquinoline antidepressants. 2. In-depth exploration of structure-activity relationships” (J Med Chem, 1987)
Activity calls are given as the source filed them.

Columns and labels:
[1] = biological target: D(2) dopamine receptor (Rattus norvegicus) (UniProt P61169); assay: Binding affinity towards dopamine receptor D2 at 1.0 uM concentration
Summary of the method: (§1)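 Rat brain crude synaptic membranes in 20 mM NaHEPES pH 7.5. Ligands: α1 cortex […] 0.4 nM, nonspecific with (-)-NE 100 μM, 30 min at 25 °C. […] D2 striatum [3H]spiperone 0.05 nM with (+)-butaclamol 1 μM, 45 min at 37 °C. S1 cortex [3H]5-HT 1 nM plus glutathione and MgCl2, with 5-HT 10 μM, 20 min at 37 °C. […] Samples filtered on GF/B and counted.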

Mus musculus [2] = species on record: Mus musculus; assay: Antagonism of tetrabenazine (TBZ)-induced depression in mice measured for ptosis; assay type: functional; conditions: Mus musculus; read-out: ED50
Summary of the method: (§2)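 Nonfasted male Swiss Webster mice, 18–24 g, ten per dose level and in saline controls. Test compound given ip 30 min before tetrabenazine 32 mg/kg ip; dose expressed as free base. Motor activity and ptosis scored. Control response ≤90% corrected by Abbott's formula.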

Mus musculus [3] = species on record: Mus musculus; assay: Antagonism of tetrabenazine (TBZ)-induced depression measured in mice by motor activity; assay type: functional; conditions: Mus musculus; read-out: ED50; summary of the method: as §2
Mus musculus [4] = species on record: Mus musculus; assay: Gross behavioral effects ascertained in mice; W indicates weak stimulant or depressant activity of little significance.; assay type: functional, organism-based
Summary of the method: (§3)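 Male Swiss Webster mice, 18–24 g, three per dose, given ip doses of 1, 3, 10, 30, 100 and 300 mg/kg. Observed for gross behavior and held for 4 days. Scored as weak (W), stimulant (S), depressant (D) or convulsant (C).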

[5] = biological target: Muscarinic acetylcholine receptor (Rattus norvegicus) (UniProt P08482+P08483+P08485+P08911+P10980); assay: Binding affinity towards Muscarinic acetylcholine receptor at 1.0 uM concentration; assay type: protein assay
[6] = biological target: Sodium-dependent dopamine transporter (Rattus norvegicus, UniProt P23977); assay: Inhibition of the uptake of tritiated dopamine (DA) in rat synaptosomes; assay type: subcellular, Brain
[7] = biological target: Norepinephrine transporter (Rattus norvegicus, UniProt Q9WTR4); assay: Inhibition of uptake of tritiated norepinephrine (NE) in rat synaptosomes; assay type: subcellular, Brain
[8] = biological target: Adrenergic receptor alpha-1 (Rattus norvegicus) (UniProt P15823+P23944+P43140); assay: Binding affinity towards alpha-1 adrenergic receptor at 1.0 uM concentration; assay type: protein assay; summary of the method: as §1
[9] = biological target: Adrenergic receptor alpha-2 (Rattus norvegicus) (UniProt P22086+P19328+P22909); assay: Binding affinity towards alpha-2 adrenergic receptor at 1.0 uM concentration; assay type: protein assay
Rattus norvegicus = species on record: Rattus norvegicus; assay: Ability to inhibit the uptake of tritiated norepinephrine (NE) at 0.1 uM concentration; assay type: functional
Summary of the method: (§4)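 Male Wistar rat brain synaptosomes (P2 fraction): hypothalamus for NE, striatum for DA, cerebral cortex for 5-HT. Buffer is Tris- or HEPES-buffered salt medium with glucose, ascorbate and nialamide, pH 7.4 at 37 °C. Preincubated 10 min at 37 °C with compound. Uptake started with [3H]NE 100–300 nM, [3H]DA 50–300 nM or [3H]5-HT 100–200 nM, incubated 3 min (DA) or 6–10 min (NE, 5-HT). Blanks held on ice. Filtered, counted by scintillation.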

[10] = biological target: Sodium-dependent serotonin transporter (Rattus norvegicus) (UniProt P31652); assay: Inhibition of tritiated serotonin(5-HT) uptake at 0.1 uM concentration; assay type: functional; summary of the method: as §4
[11] = biological target: Sodium-dependent dopamine transporter (Rattus norvegicus) (UniProt P23977); assay: Inhibition of tritiated dopamine (DA) uptake at 0.1 uM concentration; assay type: functional; summary of the method: as §4
Mus musculus [12] = assay: Ability to antagonise intraperitoneal dose; inactive (<10% antagonism) at 30 mg/kg is represented as I-30.; assay type: functional, organism-based; parameters: dose 30 mg/kg; summary of the method: as §2
Mus musculus [13] = assay: Ability to antagonise intraperitoneal dose; inactive (<10% antagonism) at 30 mgjkg is represented as I-30.; assay type: functional, organism-based; summary of the method: as §2
[14] = biological target: Sodium-dependent dopamine transporter (Rattus norvegicus) (UniProt P23977); assay: Ability to inhibit the uptake of [3H]dopamine (DA) 0.1 uM concentration at rat brain synaptosomes; assay type: functional, subcellular; summary of the method: as §4
[15] = biological target: Norepinephrine transporter (Rattus norvegicus) (UniProt Q9WTR4); assay: Ability to inhibit the uptake of [3H]norepinephrine (NE) 0.1 uM concentration at rat brain synaptosomes; assay type: functional, subcellular; summary of the method: as §4
[16] = biological target: Sodium-dependent serotonin transporter (Rattus norvegicus) (UniProt P31652); assay: Ability to inhibit the uptake of [3H]- serotonin(5-HT) 0.1 uM concentration at rat brain synaptosomes; assay type: functional, subcellular; summary of the method: as §4
Mus musculus [17] = species on record: Mus musculus; assay: Gross behavioral effects ascertained in mice; S indicates significant stimulant properties.; assay type: functional, organism-based; summary of the method: as §3
[18] = biological target: Serotonin 1 (5-HT1) receptor (Rattus norvegicus) (UniProt P28564+P30940+P19327+P28565); assay: Binding affinity towards serotonin S1 receptor at 1.0 uM; assay type: protein assay; summary of the method: as §1
[19] = biological target: Serotonin 2 (5-HT2) receptor (Rattus norvegicus, UniProt P30994+P08909+P14842); assay: Binding affinity towards 5-hydroxytryptamine 2 receptor; assay type: protein assay

Norepinephrine transporter (Rattus norvegicus), sequence (Q9WTR4 as listed by the source): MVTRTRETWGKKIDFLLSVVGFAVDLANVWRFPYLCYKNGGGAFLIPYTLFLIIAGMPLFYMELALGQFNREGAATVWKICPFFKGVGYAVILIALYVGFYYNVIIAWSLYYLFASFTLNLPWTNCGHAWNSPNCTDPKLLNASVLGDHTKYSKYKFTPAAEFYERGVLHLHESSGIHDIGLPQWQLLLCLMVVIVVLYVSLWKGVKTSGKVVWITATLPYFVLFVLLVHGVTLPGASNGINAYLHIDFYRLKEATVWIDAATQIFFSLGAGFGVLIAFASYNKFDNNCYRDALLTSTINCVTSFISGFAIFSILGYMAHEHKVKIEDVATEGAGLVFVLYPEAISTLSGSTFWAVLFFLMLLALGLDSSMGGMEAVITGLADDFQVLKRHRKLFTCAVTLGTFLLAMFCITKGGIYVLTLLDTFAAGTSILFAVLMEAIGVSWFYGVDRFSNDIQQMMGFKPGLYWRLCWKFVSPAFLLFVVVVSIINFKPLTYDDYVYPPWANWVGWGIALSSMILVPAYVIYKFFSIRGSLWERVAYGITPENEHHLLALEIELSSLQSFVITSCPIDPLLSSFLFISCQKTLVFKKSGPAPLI
Norepinephrine transporter, sequence (Q9WTR4 whole entry): as the sequence (Q9WTR4 as listed by the source) above
Sodium-dependent serotonin transporter (Rattus norvegicus), sequence (P31652 whole entry): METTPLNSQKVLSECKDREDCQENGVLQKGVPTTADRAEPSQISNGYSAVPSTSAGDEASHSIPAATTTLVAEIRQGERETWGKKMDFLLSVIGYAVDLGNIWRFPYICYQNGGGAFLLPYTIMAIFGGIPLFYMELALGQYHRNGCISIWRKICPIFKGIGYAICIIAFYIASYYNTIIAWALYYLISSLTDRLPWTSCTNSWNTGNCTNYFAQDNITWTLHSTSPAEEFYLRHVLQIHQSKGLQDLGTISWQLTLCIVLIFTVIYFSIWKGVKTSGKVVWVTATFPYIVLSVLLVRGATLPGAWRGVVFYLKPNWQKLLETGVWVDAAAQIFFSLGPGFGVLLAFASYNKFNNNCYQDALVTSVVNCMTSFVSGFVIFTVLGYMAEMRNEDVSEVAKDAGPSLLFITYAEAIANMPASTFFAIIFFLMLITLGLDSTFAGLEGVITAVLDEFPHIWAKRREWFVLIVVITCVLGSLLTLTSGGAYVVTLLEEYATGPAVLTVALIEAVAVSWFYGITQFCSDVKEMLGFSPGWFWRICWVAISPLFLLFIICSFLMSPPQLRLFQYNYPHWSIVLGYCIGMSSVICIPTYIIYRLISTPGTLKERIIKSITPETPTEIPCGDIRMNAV
Sodium-dependent dopamine transporter, sequence (P23977 whole entry): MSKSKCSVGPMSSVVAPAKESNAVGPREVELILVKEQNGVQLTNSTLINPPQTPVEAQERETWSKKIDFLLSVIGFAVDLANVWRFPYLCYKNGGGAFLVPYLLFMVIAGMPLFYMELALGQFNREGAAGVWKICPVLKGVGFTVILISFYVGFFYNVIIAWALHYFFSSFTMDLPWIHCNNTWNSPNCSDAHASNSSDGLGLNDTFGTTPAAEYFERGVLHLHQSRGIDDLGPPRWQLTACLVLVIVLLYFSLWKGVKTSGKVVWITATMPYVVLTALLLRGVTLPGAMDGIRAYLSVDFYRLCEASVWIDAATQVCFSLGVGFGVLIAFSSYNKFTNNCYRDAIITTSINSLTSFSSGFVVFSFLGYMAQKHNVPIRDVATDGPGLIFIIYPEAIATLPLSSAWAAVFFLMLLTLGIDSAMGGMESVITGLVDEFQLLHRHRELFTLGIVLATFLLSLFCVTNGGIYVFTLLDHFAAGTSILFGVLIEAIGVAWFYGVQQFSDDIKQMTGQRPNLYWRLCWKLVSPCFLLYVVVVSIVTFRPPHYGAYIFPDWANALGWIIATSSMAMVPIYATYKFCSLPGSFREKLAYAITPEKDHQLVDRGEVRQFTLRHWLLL
Sodium-dependent dopamine transporter (Rattus norvegicus), sequence (P23977 whole entry): as above
D(2) dopamine receptor (Rattus norvegicus), sequence (P61169 whole entry): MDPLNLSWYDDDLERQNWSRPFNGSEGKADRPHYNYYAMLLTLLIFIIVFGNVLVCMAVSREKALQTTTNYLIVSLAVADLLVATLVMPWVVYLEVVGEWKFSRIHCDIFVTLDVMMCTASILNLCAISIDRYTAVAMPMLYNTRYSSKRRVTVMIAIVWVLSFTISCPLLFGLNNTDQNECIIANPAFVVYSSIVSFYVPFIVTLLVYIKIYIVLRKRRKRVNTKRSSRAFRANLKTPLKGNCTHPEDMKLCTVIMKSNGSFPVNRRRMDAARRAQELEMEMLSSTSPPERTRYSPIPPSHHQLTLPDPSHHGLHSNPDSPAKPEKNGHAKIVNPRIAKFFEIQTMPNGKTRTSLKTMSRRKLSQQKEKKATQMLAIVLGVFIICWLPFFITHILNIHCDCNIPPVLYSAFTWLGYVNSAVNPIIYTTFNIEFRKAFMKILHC

SMILES | ED50 (Mus musculus [2]) [mg/kg] | ED50 (Mus musculus [3]) [mg/kg] | behavior (Mus musculus [4]) | Inhibition (Rattus norvegicus) [%] | inhibition [10] [%] | inhibition [11] [%] | other results
Br.COc1ccc([C@@H]2CN3CCC[C@@H]3c3ccccc32)cc1OC | 0.13 | 2 | Partial stimulant | – | – | – | inhibition [1]: -1%; inhibition [5]: -1%; Ki [6]: 71.9 nM; Ki [7]: 3.4 nM; inhibition [8]: 58%; inhibition [9]: 15%
Br.Clc1cccc2c1[C@H](c1ccccc1)CN1CCC[C@@H]21 | > 3 | > 3 | – | 3 | 0 | 6 | –
c1ccc([C@@H]2CN3CCC[C@@H]3c3ccccc32)cc1 | – | – | Partial stimulant | – | – | – | ED50 (Mus musculus [12]): inactive; ED50 (Mus musculus [13]): inactive; inhibition [14]: 6%; inhibition [15]: 4%; inhibition [16]: 16%
c1ccc([C@@H]2CN3CCC[C@@H]3c3ccccc32)cc1 (stereo in doubt; (+)-7b) | – | – | – | – | – | – | inhibition [1]: 40%; behavior (Mus musculus [17]): Stimulant; inhibition [9]: 64%
Clc1cccc([C@@H]2CN3CCC[C@H]3c3ccccc32)c1 | – | – | – | – | 11 | 67 | Ki [7]: 100 nM
C[C@@H]1[C@@H](c2ccccc2)c2ccccc2[C@@H]2CCCN12 | – | – | Weak | – | – | – | ED50 (Mus musculus [12]): inactive; ED50 (Mus musculus [13]): inactive; inhibition [14]: 0%; inhibition [15]: 4%; inhibition [16]: 12%
Br.CSc1ccc([C@@H]2CN3CCC[C@H]3c3ccccc32)cc1 | 10.9 | > 75 | – | – | – | – | inhibition [1]: 28%; inhibition [5]: 0%; inhibition [8]: 43%
c1ccc(C[C@H]2CN3CCC[C@H]3c3ccccc32)cc1 | – | – | – | – | – | – | ED50 (Mus musculus [12]): inactive; ED50 (Mus musculus [13]): inactive; inhibition [14]: 19%; inhibition [15]: 69%; inhibition [16]: 32%
Br.Oc1ccc([C@@H]2CN3CCC[C@H]3c3ccccc32)cc1 | 2 | – | Partial stimulant | 78 | – | 26 | inhibition [1]: 59%; ED50 (Mus musculus [12]): inactive
Clc1cccc2c1[C@H]1CCCN1C[C@H]2c1ccccc1 | – | – | – | 4 | 22 | 45 | –
Fc1ccc([C@@H]2CN3CCC[C@H]3c3ccccc32)cc1 | > 10 | > 60 | Weak | 61 | 3 | 43 | –
COc1ccccc1[C@@H]1CN2CCC[C@H]2c2ccccc21 | – | – | – | 65 | -2 | -3 | –
COc1cccc2c1[C@H](c1ccccc1)CN1CCC[C@@H]21 | 13.9 | 20.7 | Weak | 5 | 31 | 0 | –
Br.Oc1cccc([C@@H]2CN3CCC[C@H]3c3ccccc32)c1 | 3.1 | > 30 | – | – | – | – | behavior (Mus musculus [17]): Stimulant; Ki [6]: 44.8 nM; Ki [7]: 15.1 nM
CNCCC(Oc1ccc(C(F)(F)F)cc1)c1ccccc1 (stereo not drawn) | – | – | – | – | – | – | inhibition [1]: 12%; inhibition [18]: 13%
Br.C[C@]1(c2ccccc2)CN2CCC[C@H]2c2ccccc21 | 0.44 | 27.2 | – | – | – | – | behavior (Mus musculus [17]): Significant stimulant; Ki [6]: 7.4 nM; Ki [7]: 1.25 nM
COc1cc2c(cc1OC)[C@H]1CCCN1C[C@H]2c1ccccc1 | 3.8 | 15.1 | – | – | – | – | inhibition [1]: 6%; behavior (Mus musculus [17]): Stimulant; Ki [6]: 15 nM; Ki [7]: 53.7 nM
O=C(CCCN1CCC(O)(c2ccc(Cl)cc2)CC1)c1ccc(F)cc1 | – | – | – | – | – | – | inhibition [18]: 58%
Br.Fc1c(F)c(F)c([C@@H]2CN3CCC[C@H]3c3ccccc32)c(F)c1F | – | – | – | 12 | 4 | 0 | –
Clc1ccc([C@@H]2CN3CCC[C@@H]3c3cc(Cl)ccc32)cc1 | ~4 | 37.4 | Partial stimulant | – | – | – | inhibition [1]: 55%; inhibition [18]: 11%; Ki [6]: 3.2 nM; Ki [7]: 3.2 nM; inhibition [8]: 20%; inhibition [9]: 10%
COc1ccc([C@@H]2CN3CCC[C@H]3c3ccccc32)cc1OC | 29.4 | – | Weak | 9 | 27 | 11 | ED50 (Mus musculus [12]): inactive
Br.Fc1c(F)c(F)c([C@@H]2CN3CCC[C@@H]3c3ccccc32)c(F)c1F | – | – | – | 42 | 2 | 14 | –
Br.Clc1cccc([C@@H]2CN3CCC[C@@H]3c3ccccc32)c1 | < 1 | ~0.1 | – | – | – | – | Ki [19]: 49 nM; behavior (Mus musculus [17]): Stimulant; Ki [6]: 2.5 nM; Ki [7]: 0.45 nM
CSc1ccc([C@@H]2CN3CCC[C@@H]3c3ccccc32)cc1 (stereo in doubt; (+)-48b) | – | – | – | – | – | – | inhibition [18]: 31%
